Measurements: ChEMBL document CHEMBL1134551, “The effect of 1,3-diaryl-[1H]-pyrazole-4-acetamides on glucose utilization in ob/ob mice” (2001)

Key:
[1] = test system: Mus musculus; assay: Percentage efficacy to normalize the blood glucose levels to that of normal mouse in ob/ob mouse after 3 days and 4 hours of 100 mg/kg dose administration.; type: functional
Outline: (§1)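 Adult male C57BL ob/ob mice, n = 6/group, matched on day-0 blood glucose; non-diabetic animals (<150 mg/dL basal) excluded. Oral dosing each morning days 1-3 in 0.5% CMC with 0.2% Tween-80. Tail-nick blood glucose by YSI analyzer. % efficacy = {1 − ([glc]cpd − 100)/([glc]veh − 100)} × 100. Significance by t-test vs vehicle, p < 0.05.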

[2] = test system: Mus musculus; assay: Percentage efficacy to normalize the blood glucose levels to that of normal mouse in ob/ob mouse after 3 days and 8 hours of 100 mg/kg dose administration.; type: functional; outline: as §1
[3] = test system: Mus musculus; assay: Percentage efficacy to normalize the blood glucose levels to that of normal mouse in ob/ob mouse after 3 days and 4 hours of 100 mg/kg dose administration; Nonsignificant; type: functional, organism-based; parameters: dose 100 mg/kg; outline: as §1
[4] = test system: Mus musculus; assay: Percentage efficacy to normalize the blood glucose levels to that of normal mouse in ob/ob mouse after 3 days and 8 hours of 300 mg/kg dose administration; Nonsignificant; type: functional, organism-based; parameters: dose 300 mg/kg; outline: as §1
[5] = test system: Mus musculus; assay: Percentage efficacy to normalize the blood glucose levels to that of normal mouse in ob/ob mouse after 3 days and 4 hours of 300 mg/kg dose administration; Nonsignificant; type: functional, organism-based; parameters: dose 300 mg/kg; outline: as §1
[6] = test system: Mus musculus; assay: Percentage efficacy to normalize the blood glucose levels to that of normal mouse in ob/ob mouse after 3 days and 4 hours of 300 mg/kg dose administration.; type: functional; outline: as §1
[7] = test system: Mus musculus; assay: Percentage efficacy to normalize the blood glucose levels to that of normal mouse in ob/ob mouse after 3 days and 8 hours of 300 mg/kg dose administration.; type: functional; outline: as §1
[8] = test system: Mus musculus; assay: Percentage efficacy to normalize the blood glucose levels to that of normal mouse in ob/ob mouse after 3 days and 8 hours of 100 mg/kg dose administration; Nonsignificant; type: functional, organism-based; parameters: dose 100 mg/kg; outline: as §1
[9] = test system: Mus musculus; assay: Percentage efficacy to normalize the blood glucose levels to that of normal mouse in ob/ob mouse after 3 days and 4 hours of 30 mg/kg dose administration.; type: functional; outline: as §1
[10] = species: Mus musculus; assay: Effective dose for glucose lowering in ob/ob mice; type: functional
Outline: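 ob/ob mice, once-daily oral dosing for 3 days in 0.5% CMC/0.2% Tween-80, or in 40% microemulsion (Cremophor RH40, corn oil-monoglyceride, propylene glycol, ethanol) where stated; tail-nick blood glucose. % efficacy computed as below at selected doses; ED50 from sigmoidal fit of dose-response curve.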

[11] = test system: Mus musculus; assay: Percentage efficacy to normalize the blood glucose levels to that of normal mouse in ob/ob mouse after 3 days and 8 hours of 30 mg/kg dose administration.; type: functional; outline: as §1

Row | SMILES | Efficacy [1] | Efficacy [2] | Efficacy [3] | other results
1 | CN(C)C(=O)Cc1cn(-c2cccc(C(F)(F)F)c2)nc1-c1ccc2c(ccc3ccccc32)c1 | 90% | 71% |  | 
2 | CC(=O)OC1c2ccccc2-c2ccc(-c3nn(-c4cccc(C(F)(F)F)c4)cc3CC(=O)N(C)C)cc21 (stereo not drawn) | 95% | 108% |  | 
3 | COc1ccc(-c2nn(-c3cccc(C(F)(F)F)c3)cc2CC(=O)N(C)C)cc1OC |  | 85% | Not significant | 
4 | CN(C)C(=O)Cc1cn(-c2cc(C(F)(F)F)cc(C(F)(F)F)c2)nc1-c1ccc(Cl)c(Cl)c1 |  |  |  | Efficacy [4]: Not significant; Efficacy [5]: Not significant
5 | CN(C)C(=O)Cc1cn(-c2ccc(Cl)c(Cl)c2)nc1-c1ccc(Cl)c(Cl)c1 |  |  |  | Efficacy [6]: 34%; Efficacy [7]: 53%
6 | O=C(Cc1cn(-c2cccc(C(F)(F)F)c2)nc1-c1ccc(Cl)c(Cl)c1)N1CCCC1 |  |  |  | Efficacy [6]: 72%; Efficacy [7]: 76%
7 | O=C(Cc1cn(-c2cccc(C(F)(F)F)c2)nc1-c1ccc(Cl)c(Cl)c1)N(Cc1ccccc1)Cc1ccccc1 | 52% | 49% |  | 
8 | CN(C)C(=O)Cc1cn(-c2cccc(C(F)(F)F)c2)nc1-c1ccc2ccccc2c1 |  |  | Not significant | Efficacy [8]: Not significant
9 | O=C(Cc1cn(-c2cccc(C(F)(F)F)c2)nc1-c1ccc(Cl)c(Cl)c1)N1CCN(c2ccccc2)CC1 |  | 42% | Not significant | 
10 | CN(C)C(=O)Cc1cn(-c2cccc(C(F)(F)F)c2)nc1-c1ccc2c(c1)CCc1ccccc1-2 | 87% | 111% |  | 
11 | CN(C)C(=O)Cc1cn(-c2cccc(C(F)(F)F)c2)nc1-c1ccc(Cc2ccccc2)cc1 |  |  | Not significant | Efficacy [8]: Not significant
12 | CCN(CC)C(=O)Cc1cn(-c2cccc(C(F)(F)F)c2)nc1-c1ccc(Cl)c(Cl)c1 |  |  |  | Efficacy [6]: 45%; Efficacy [7]: 50%
13 | CN(C)C(=O)Cc1cn(-c2cccc(C(F)(F)F)c2)nc1-c1ccccc1 |  |  |  | Efficacy [6]: 71%; Efficacy [7]: 36%
14 | CN(C)C(=O)Cc1cn(-c2cccc(C(F)(F)F)c2)nc1-c1ccccc1-c1ccccc1 |  |  | Not significant | Efficacy [8]: Not significant
15 | CONC(=O)Cc1cn(-c2cccc(C(F)(F)F)c2)nc1-c1ccc(Cl)c(Cl)c1 |  |  |  | Efficacy [6]: 48%; Efficacy [7]: 35%
16 | CN(C)C(=O)Cc1cn(-c2ccc(C(C)(C)C)cc2)nc1-c1ccc(Cl)c(Cl)c1 |  |  | Not significant | Efficacy [8]: Not significant
17 | CN(C)C(=O)Cc1cn(-c2cccc(C(F)(F)F)c2)nc1-c1ccc2c(c1)C(=O)c1ccccc1-2 | 107% | 78% |  | 
18 | CN(C)C(=O)Cc1cn(-c2cccc(C(F)(F)F)c2)nc1-c1cccc2ccccc12 |  |  | Not significant | Efficacy [8]: Not significant
19 | CN(C)C(=O)Cc1cn(-c2cccc(C(F)(F)F)c2)nc1-c1ccc2c(c1)C(C)(C)c1ccccc1-2 | 67% | 83% |  | 
20 | CN(C)C(=O)Cc1cn(-c2cccc(C(F)(F)F)c2)nc1-c1ccc2sc3ccccc3c2c1 | 59% |  |  | Efficacy [8]: Not significant
21 | CN(C)C(=O)Cc1cn(-c2cccc(C(F)(F)F)c2)nc1-c1ccc(-c2ccccc2)cc1 | 84% | 69% |  | Efficacy [9]: 80%; ED50 [10]: 1.3 mg/kg/day; Efficacy [11]: 94%
22 | CN(C)C(=O)Cc1cn(-c2cccc(C(F)(F)F)c2)nc1-c1ccc2c(c1)Cc1ccccc1O2 | 65% | 96% |  | 
23 | O=C(O)Cc1cn(-c2cccc(C(F)(F)F)c2)nc1-c1ccc(Cl)c(Cl)c1 |  |  |  | Efficacy [4]: Not significant; Efficacy [5]: Not significant
24 | CN(C)C(=O)Cc1cn(-c2cccc(C(F)(F)F)c2)nc1-c1ccc(Oc2ccccc2)cc1 |  |  | Not significant | Efficacy [8]: Not significant
25 | CN(C)C(=O)Cc1cn(-c2cccc(C(F)(F)F)c2)nc1-c1ccc2c(c1)Cc1ccccc1-2 | 87% | 57% |  | Efficacy [9]: 113%; ED50 [10]: 0.05 mg/kg/day; Efficacy [11]: 115%
26 | O=C(Cc1cn(-c2cccc(C(F)(F)F)c2)nc1-c1ccc(Cl)c(Cl)c1)NO |  |  |  | Efficacy [4]: Not significant; Efficacy [5]: Not significant
